Active and inactive are the calls of the source. No cut-off for these calls is given here.
Columns and labels:
Mus musculus [1] = test: Acute toxicity in Balb/C mouse assessed as reduction in body weight at 8.5 mg/kg, ip administered thrice a week for 2 weeks measured 48 hrs after last dose; format: organism-based; design: dose 8.5 mg/kg, route intraperitoneal; conditions: in vivo
Method in brief: (§1)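 Male Balb/c mice aged 6–8 weeks, n=4 per group, dosed i.p. with compound suspended in PBS and filter sterilized, 10 ul/g body weight. Body weight tracked throughout the live phase. Under isoflurane anaesthesia, terminal cardiac-puncture bleed; serum taken for transaminases and other chemistries. Sacrifice by cervical dislocation 48 h after last dose, with liver and spleen weighed at necropsy. Kidneys examined by histopathology.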

Mus musculus [2] = test: Inhibition of PTEN expression in Balb/C mouse adipose tissue assessed as increase in mRNA levels at 8.25 mg/kg, ip administered thrice a week for 2 weeks measured 48 hrs after last dose by […]; format: functional, organism-based; design: dose 8.25 mg/kg
Method in brief: (§2)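 Male Balb/c mice, n=4 per group, dosed i.p. in PBS and sacrificed 48 h after last dose. Liver, kidney and adipose tissue homogenised at once in 4 M guanidine isothiocyanate, 25 mM EDTA, 50 mM Tris-HCl pH 6. RNA purified on columns and run by fluorescence-based quantitative RT-PCR. Target transcript levels normalised to cyclophilin A and expressed relative to saline-treated controls.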

Mus musculus [3] = test: Acute toxicity in Balb/C mouse assessed as necrosis in kidney at 33 mg/kg, ip administered thrice a week for 2 weeks measured 48 hrs after last dose; format: organism-based; design: dose 33 mg/kg, route intraperitoneal; conditions: in vivo; method in brief: as §1
Mus musculus [4] = test: Inhibition of PTEN expression in Balb/C mouse kidney assessed as increase in mRNA levels at 33 mg/kg, ip administered as single dose measured 48 hrs after last dose […]; format: functional, organism-based; design: dose 33 mg/kg; method in brief: as §2
Mus musculus [5] = test: Inhibition of PTEN expression in Balb/C mouse liver assessed as increase in mRNA levels at 8.25 mg/kg, ip administered thrice a week for 2 weeks measured 48 hrs after last dose […]; format: functional, organism-based; design: dose 8.25 mg/kg; method in brief: as §2
Mus musculus [6] = test: Acute toxicity in Balb/C mouse assessed as necrosis in kidney at 8.5 mg/kg, ip administered thrice a week for 2 weeks measured 48 hrs after last dose; format: organism-based; design: dose 8.5 mg/kg, route intraperitoneal; conditions: in vivo; method in brief: as §1
Mus musculus [7] = test: Inhibition of PTEN expression in Balb/C mouse kidney assessed as increase in mRNA levels at 8.25 mg/kg, ip administered thrice a week for 2 weeks measured 48 hrs after last dose […]; format: functional, organism-based; design: dose 8.25 mg/kg; method in brief: as §2
Mus musculus [8] = test: Acute toxicity in Balb/C mouse assessed as reduction in body weight at 33 mg/kg, ip administered thrice a week for 2 weeks measured 48 hrs after last dose; format: organism-based; design: dose 33 mg/kg, route intraperitoneal; conditions: in vivo; method in brief: as §1
Mus musculus [9] = test: Inhibition of IR expression in Balb/C mouse adipose tissue assessed as upregulation of IR-A transcript at 6.0 umol/kg, ip administered thrice a week for 2 weeks measured 48 hrs after last dose by […]; format: functional; design: scale not given: the % may be the effect or the level left; method in brief: as §2
Mus musculus [10] = test: Inhibition of IR expression in Balb/C mouse kidney assessed as reduction in IR-B transcript at 6.0 umol/kg, ip administered thrice a week for 2 weeks measured 48 hrs after last dose […]; format: functional, organism-based; method in brief: as §2
Mus musculus [11] = test: Inhibition of IR expression in Balb/C mouse kidney assessed as upregulation of IR-A transcript at 6.0 umol/kg, ip administered thrice a week for 2 weeks measured 48 hrs after last dose […]; format: functional, organism-based; method in brief: as §2
Mus musculus [12] = test: Inhibition of IR expression in Balb/C mouse kidney assessed as upregulation of IR-A transcript at 1.5 umol/kg, ip administered thrice a week for 2 weeks measured 48 hrs after last dose […]; format: functional, organism-based; method in brief: as §2
Mus musculus [13] = test: Acute toxicity in Balb/C mouse assessed as change in liver weight at 1.5 to 6.0 umol/kg, ip administered thrice a week for 2 weeks measured 48 hrs after last dose; format: organism-based; conditions: in vivo; method in brief: as §1
Mus musculus [14] = test: Acute toxicity in Balb/C mouse assessed as change in plasma chemistry at 1.5 to 6.0 umol/kg, ip administered thrice a week for 2 weeks measured 48 hrs after last dose; format: organism-based; conditions: in vivo; method in brief: as §1
Mus musculus [15] = test: Acute toxicity in Balb/C mouse assessed as change in spleen weight at 1.5 to 6.0 umol/kg, ip administered thrice a week for 2 weeks measured 48 hrs after last dose; format: organism-based; conditions: in vivo; method in brief: as §1
Mus musculus [16] = test: Inhibition of IR expression in Balb/C mouse adipose tissue assessed as reduction in IR-B transcript at 6.0 umol/kg, ip administered thrice a week for 2 weeks measured 48 hrs after last dose […]; format: functional; design: scale not given: the % may be the effect or the level left; method in brief: as §2
Mus musculus [17] = test: Acute toxicity in Balb/C mouse assessed as reduction in body weight at 10.5 umol/kg, ip administered thrice a week for 2 weeks measured 48 hrs after last dose; format: organism-based; conditions: in vivo; method in brief: as §1
Mus musculus [18] = test: Inhibition of IR expression in Balb/C mouse liver assessed as upregulation of IR-A transcript at 6.0 umol/kg, ip administered thrice a week for 2 weeks measured 48 hrs after last dose by quantitative RT-PCR analysis
Mus musculus [19] = test: Inhibition of IR expression in Balb/C mouse kidney assessed as reduction in IR-B transcript at 1.5 umol/kg, ip administered thrice a week for 2 weeks measured 48 hrs after last dose […]; format: functional, organism-based; method in brief: as §2
Mus musculus [20] = test: Acute toxicity in Balb/C mouse assessed as reduction in body weight at 1.5 to 6.0 umol/kg, ip administered thrice a week for 2 weeks measured 48 hrs after last dose; format: organism-based; conditions: in vivo; method in brief: as §1
Mus musculus [21] = test: Inhibition of IR expression in Balb/C mouse liver assessed as upregulation of IR-A transcript at 1.5 umol/kg, ip administered thrice a week for 2 weeks measured 48 hrs after last dose by quantitative RT-PCR analysis

Cc1cn(CC(=O)N(CCNC(=O)CN(CCNC(=O)[C@H](CCCCN)N(CCNC(=O)CNC(=O)[C@@H](CCCCN)NC(=O)[C@@H](CCCCN)NC(=O)[C@@H](C)NC(=O)[C@@H](CC(C)C)NC(=O)[C@@H](CCCCN)NC(=O)[C@@H](CC(C)C)NC(=O)[C@@H](C)NC(=O)[C@@H](C)NC(=O)[C@@H](CCCCN)NC(=O)[C@@H](CC(C)C)NC(=O)[C@@H](CC(C)C)NC(=O)[C@@H](CCCCN)NC(=O)[C@H](N)CCCCN)C(=O)Cn2cc(C)c(=O)[nH]c2=O)C(=O)Cn2ccc(N)nc2=O)CC(=O)NCCN(CC(=O)NCCN(CC(=O)NCCN(CC(=O)NCCN(CC(=O)NCCN(CC(=O)NCCN(CC(=O)NCCN(CC(=O)NCCN(CC(=O)NCCN(CC(=O)NCCN(CC(=O)NCCN(CC(=O)NCCN(CC(=O)NCCN(CC(=O)N[C@@H](CCCCN)C(N)=O)C(=O)Cn2cnc3c(N)ncnc32)C(=O)Cn2ccc(N)nc2=O)C(=O)Cn2cnc3c(N)ncnc32)C(=O)Cn2cc(C)c(=O)[nH]c2=O)C(=O)Cn2ccc(N)nc2=O)C(=O)Cn2cc(C)c(=O)[nH]c2=O)C(=O)Cn2cnc3c(N)ncnc32)C(=O)Cn2ccc(N)nc2=O)C(=O)Cn2cnc3c(N)ncnc32)C(=O)Cn2ccc(N)nc2=O)C(=O)Cn2cnc3c(=O)[nH]c(N)nc32)C(=O)Cn2cnc3c(N)ncnc32)C(=O)Cn2ccc(N)nc2=O)c(=O)[nH]c1=O
Activity (Mus musculus [1]): Toxic | Activity (Mus musculus [2]): inactive | Activity (Mus musculus [3]): Toxic | Activity (Mus musculus [4]): inactive | Activity (Mus musculus [5]): inactive | Activity (Mus musculus [6]): Toxic | Activity (Mus musculus [7]): inactive | Activity (Mus musculus [8]): Toxic

Cc1cn(CC(=O)N(CCNC(=O)CN(CCNC(=O)CN(CCNC(=O)CN(CCNC(=O)CN(CCNC(=O)CN(CCNC(=O)CN(CCNC(=O)CN(CCNC(=O)[C@H](CCCCN)N(CCNC(=O)CN(CCNC(=O)CN(CCNC(=O)CN(CCNC(=O)[C@H](CCCCN)NC(=O)[C@H](CCCCN)NC(=O)[C@H](CCCCN)NC(=O)[C@H](CCCCN)NC(=O)[C@H](CCCCN)NC(=O)[C@H](CCCCN)NC(=O)[C@H](CCCCN)NC(=O)[C@@H](N)CCCCN)C(=O)Cn2cnc3c(N)ncnc32)C(=O)Cn2ccc(N)nc2=O)C(=O)Cn2ccc(N)nc2=O)C(=O)Cn2cc(C)c(=O)[nH]c2=O)C(=O)Cn2cnc3c(N)ncnc32)C(=O)Cn2ccc(N)nc2=O)C(=O)Cn2cc(C)c(=O)[nH]c2=O)C(=O)Cn2cnc3c(=O)[nH]c(N)nc32)C(=O)Cn2cc(C)c(=O)[nH]c2=O)C(=O)Cn2ccc(N)nc2=O)C(=O)Cn2ccc(N)nc2=O)CC(=O)NCCN(CC(=O)NCCN(CC(=O)NCCN(CC(=O)NCCN(CC(=O)NCCN(CC(=O)NCCN(CC(=O)NCCN(CC(=O)NCCN(CC(=O)N[C@@H](CCCCN)C(N)=O)C(=O)Cn2cnc3c(N)ncnc32)C(=O)Cn2ccc(N)nc2=O)C(=O)Cn2ccc(N)nc2=O)C(=O)Cn2cnc3c(N)ncnc32)C(=O)Cn2ccc(N)nc2=O)C(=O)Cn2cnc3c(=O)[nH]c(N)nc32)C(=O)Cn2cnc3c(=O)[nH]c(N)nc32)C(=O)Cn2ccc(N)nc2=O)c(=O)[nH]c1=O
Activity (Mus musculus [9]): 200% | Activity (Mus musculus [10]): inactive | Activity (Mus musculus [11]): Active | Activity (Mus musculus [12]): Active | Activity (Mus musculus [13]): Non-toxic | Activity (Mus musculus [14]): Non-toxic | Activity (Mus musculus [15]): Non-toxic | Activity (Mus musculus [16]): 50% | Activity (Mus musculus [17]): Toxic | Activity (Mus musculus [18]): Active | Activity (Mus musculus [19]): inactive | Activity (Mus musculus [20]): Non-toxic | Activity (Mus musculus [21]): Active

Source: ChEMBL document CHEMBL1155469, “Peptide nucleic acids conjugated to short basic peptides show improved pharmacokinetics and antisense activity in adipose tissue” (J Med Chem, 2010)
